Activity calls are given as the source filed them. No cut-off for these calls is given here.
Legend:
[1] = molecular target: T1, Caspase-7 (Homo sapiens, UniProt P55210); test: Inhibition of caspase 7
T1 sequence (P55210 whole entry): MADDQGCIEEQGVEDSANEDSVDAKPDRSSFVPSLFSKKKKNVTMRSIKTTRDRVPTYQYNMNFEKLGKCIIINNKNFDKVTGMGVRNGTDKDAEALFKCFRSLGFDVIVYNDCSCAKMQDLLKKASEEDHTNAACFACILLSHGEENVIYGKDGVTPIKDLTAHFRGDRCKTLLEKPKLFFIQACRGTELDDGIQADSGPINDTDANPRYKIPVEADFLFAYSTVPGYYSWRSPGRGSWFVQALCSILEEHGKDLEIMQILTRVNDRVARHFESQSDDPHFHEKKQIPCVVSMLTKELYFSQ
Method in brief: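 Inhibitor in DMSO (final 5 pM–500 µM, single doses) preincubated 10 min, then Ac-DEVD-AMC (final 10 µM) reacted 10 min. Cleaved AMC quantified by fluorescence; IC50 by nonlinear regression.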

[2] = molecular target: Caspase-8 (Homo sapiens, UniProt Q14790); test: Inhibition of caspase 8
Method in brief: (§1)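 Recombinant human caspase-1, -6 or -8 at 0.5 units per assay, preincubated 10 min at 37 °C with compound in DMSO at single doses from 5 pM to 500 µM. Fluorogenic AMC substrate then added at 10 µM final (caspase-1 Ac-YVAD-AMC, caspase-6 Ac-VEID-AMC, caspase-8 Ac-IETD-AMC) for a further 10 min. Read-out was AMC fluorescence. IC50 taken by nonlinear regression.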

[3] = tested on: HUVEC; test: Inhibition of caspase 3 processing in apoptotic HUVEC at 10 uM; format: functional, cell-based; conditions: Homo sapiens
Method in brief: (§2)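 HUVEC grown on gelatin-coated dishes in RPMI-1640 with 15% calf serum, heparin and pituitary extract. Cells were preincubated 30 min with compound. Apoptosis was then induced by growth-factor withdrawal (RPMI-1640 alone), with compound present, for 8 h at 37 °C. Lysates (30 µg) were run on 15% SDS-PAGE Western blots for processed caspase-3 (p17/p12), caspase-8, caspase-9, cleaved PARP ([…]) and lamin A/C. Z-VAD-fmk served as full-inhibition control and β-actin as loading control.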

[4] = tested on: HUVEC; test: Inhibition of caspase 8 processing in apoptotic HUVEC at 50 uM; format: functional, cell-based; conditions: Homo sapiens; method in brief: as §2
[5] = tested on: HUVEC; test: Inhibition of caspase 8 processing in apoptotic HUVEC at 100 uM; format: functional, cell-based; conditions: Homo sapiens; method in brief: as §2
[6] = tested on: HUVEC; test: Inhibition of caspase 9 processing in apoptotic HUVEC at 50 uM; format: functional, cell-based; conditions: Homo sapiens; method in brief: as §2
[7] = tested on: HUVEC; test: Inhibition of caspase 9 processing in apoptotic HUVEC at 100 uM; format: functional, cell-based; conditions: Homo sapiens; method in brief: as §2
[8] = molecular target: T2, Caspase-1 (Homo sapiens, UniProt P29466); test: Inhibition of caspase 1; method in brief: as §1
T2 sequence (P29466 whole entry): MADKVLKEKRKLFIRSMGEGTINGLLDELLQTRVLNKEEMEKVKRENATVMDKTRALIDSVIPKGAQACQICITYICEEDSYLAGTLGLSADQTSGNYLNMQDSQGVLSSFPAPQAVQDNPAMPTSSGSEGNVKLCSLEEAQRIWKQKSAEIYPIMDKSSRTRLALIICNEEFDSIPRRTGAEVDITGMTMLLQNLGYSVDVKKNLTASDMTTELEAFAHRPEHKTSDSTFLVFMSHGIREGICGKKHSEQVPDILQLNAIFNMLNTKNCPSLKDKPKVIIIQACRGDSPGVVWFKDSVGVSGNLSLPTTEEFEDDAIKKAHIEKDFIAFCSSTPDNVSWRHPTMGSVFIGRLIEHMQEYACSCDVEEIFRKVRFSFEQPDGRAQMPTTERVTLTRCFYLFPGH

[9] = molecular target: T3, Caspase-3 (Homo sapiens, UniProt P42574); test: Inhibition of caspase 3
T3 sequence (P42574 whole entry): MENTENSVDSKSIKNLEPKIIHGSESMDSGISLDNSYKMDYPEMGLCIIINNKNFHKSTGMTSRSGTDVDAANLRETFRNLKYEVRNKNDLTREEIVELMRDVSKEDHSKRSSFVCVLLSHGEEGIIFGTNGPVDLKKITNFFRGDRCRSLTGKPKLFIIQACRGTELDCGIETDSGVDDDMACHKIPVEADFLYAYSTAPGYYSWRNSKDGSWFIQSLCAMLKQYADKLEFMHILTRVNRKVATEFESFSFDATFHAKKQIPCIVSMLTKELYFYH
Method in brief: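 Recombinant human caspases (0.5 units/assay) preincubated 10 min at 37 °C with isatin in DMSO (single doses, 5 pM–500 µM). The buffer for all was 0.1% CHAPS, 100 mM NaCl, 2 mM EDTA, 10% sucrose, with 20 mM HEPES pH 7.4. Caspase-1 used 100 mM HEPES and β-mercaptoethanol, and caspase-7 used β-mercaptoethanol. AMC substrates at 10 µM for 10 min: YVAD (caspase-1), DEVD (caspase-3/-7), VEID (caspase-6), IETD (caspase-8). IC50 by nonlinear regression.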

[10] = molecular target: T4, Caspase-6 (Homo sapiens, UniProt P55212); test: Inhibition of caspase 6; method in brief: as §1
T4 sequence (P55212 whole entry): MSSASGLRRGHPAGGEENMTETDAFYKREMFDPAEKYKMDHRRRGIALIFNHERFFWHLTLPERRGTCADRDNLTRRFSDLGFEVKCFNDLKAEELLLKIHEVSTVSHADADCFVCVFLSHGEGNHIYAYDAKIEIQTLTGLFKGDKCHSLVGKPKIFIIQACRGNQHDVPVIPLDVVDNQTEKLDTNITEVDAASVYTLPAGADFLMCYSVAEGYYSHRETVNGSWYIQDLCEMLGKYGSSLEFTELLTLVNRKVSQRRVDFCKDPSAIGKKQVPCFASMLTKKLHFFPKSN

[11] = tested on: HUVEC; test: Inhibition of PARP cleavage in apoptotic HUVEC at 50 uM; format: functional, cell-based; conditions: Homo sapiens; method in brief: as §2
[12] = tested on: HUVEC; test: Inhibition of lamin A/C cleavage in apoptotic HUVEC at 50 uM; format: functional, cell-based; conditions: Homo sapiens; method in brief: as §2
[13] = molecular target: T3, Caspase-3; test: Binding affinity to human caspase 3
Method in brief: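 Recombinant full-length human caspase-3 (1 unit/assay, 0.5 pM) preincubated 10 min at 37 °C with isatin in DMSO (single doses, 5 pM–500 µM) in 25 mM HEPES pH 7.5, 0.1% CHAPS, 50 mM KCl, 5 mM β-mercaptoethanol. Ac-DEVD-AMC (10 µM final) then added for 10 min. IC50 by nonlinear regression, converted to Ki = IC50/(1+[S]/KM). Mean of three assays.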

[14] = molecular target: T3, Caspase-3; test: Inhibition of caspase 3 in neutrophils
[15] = tested on: HUVEC; test: Inhibition of PARP cleavage in apoptotic HUVEC at 100 uM; format: functional, cell-based; conditions: Homo sapiens; method in brief: as §2
[16] = tested on: HUVEC; test: Inhibition of lamin A/C cleavage in apoptotic HUVEC at 100 uM; format: functional, cell-based; conditions: Homo sapiens; method in brief: as §2

Caspase-8, sequence (Q14790 217-374 limits assumed): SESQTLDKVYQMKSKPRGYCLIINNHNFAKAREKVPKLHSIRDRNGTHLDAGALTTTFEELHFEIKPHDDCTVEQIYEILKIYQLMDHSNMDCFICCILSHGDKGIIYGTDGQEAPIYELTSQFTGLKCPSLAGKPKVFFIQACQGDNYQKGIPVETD
Caspase-8, sequence (Q14790 385-479 limits assumed): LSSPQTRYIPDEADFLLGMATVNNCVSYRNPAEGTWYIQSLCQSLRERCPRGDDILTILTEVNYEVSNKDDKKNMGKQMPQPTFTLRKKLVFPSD

IC50 [1] [µM]	IC50 [2] [µM]	Activity [3]	Activity [4]	Activity [5]	Activity [6]	Activity [7]	IC50 [8] [µM]	IC50 [9] [µM]	IC50 [10] [µM]	Ki [13] [µM]	IC50 [14] [µM]	SMILES	Activity [11]	Activity [12]	Activity [15]	Activity [16]
0.004	> 500	Active	Active	Active	Active	Active	> 10	0.0184	> 500	–	–	COC[C@@H]1CCCN1S(=O)(=O)c1ccc2c(c1)C(=O)C(=O)N2Cc1ccc(OC)cc1	Active	Active	–	–
0.0509	> 500	–	–	–	–	–	> 500	0.0175	> 500	0.0086	–	Cc1ccc(S(=O)(=O)OCCOc2ccc(CN3C(=O)C(=O)c4cc(S(=O)(=O)N5CCC[C@H]5COc5ccccc5)ccc43)cc2)cc1	–	–	–	–
0.0186	> 500	–	–	–	–	–	> 500	–	> 500	–	–	O=C1C(=O)N(Cc2ccc(I)cc2)c2ccc(S(=O)(=O)N3CCC[C@H]3COc3ccccc3)cc21	–	–	–	–
0.304	> 500	Active	Active	Active	Active	Active	> 25	0.0024	> 500	0.0012	–	COC[C@@H]1CCCN1S(=O)(=O)c1ccc2c(c1)C(=O)C(=O)N2C	Active	Active	–	–
0.0527	> 500	–	–	–	–	–	> 25	0.0082	> 500	0.004	–	O=C1C(=O)N(Cc2ccc(O)cc2)c2ccc(S(=O)(=O)N3CCC[C@H]3COc3ccccc3)cc21	–	–	–	–
0.19	> 500	–	–	–	–	–	> 500	0.114	> 500	0.0561	10	CN1C(=O)C(=O)c2cc(S(=O)(=O)N3CCC[C@H]3COc3ccccc3)ccc21	–	–	–	–
0.0312	> 500	–	–	–	–	–	> 500	0.0097	> 500	0.0048	–	COc1ccc(CN2C(=O)C(=O)c3cc(S(=O)(=O)N4CCC[C@H]4COc4ccccc4)ccc32)cc1	–	–	–	–
0.294	> 500	–	–	–	–	–	> 10	0.0169	> 500	0.0083	–	O=C1Nc2ccc(S(=O)(=O)N3CCC[C@H]3COc3ccccc3)cc2C1=O	–	–	–	–
–	> 500	–	–	–	–	–	> 500	0.0003	> 500	0.0002	–	O=C1C(=O)N(Cc2ccc(OCCF)cc2)c2ccc(S(=O)(=O)N3CCC[C@H]3COc3ccccc3)cc21	–	–	–	–
0.0257	> 500	–	–	–	–	–	> 15	0.0163	> 500	0.008	–	COC[C@@H]1CCCN1S(=O)(=O)c1ccc2c(c1)C(=O)C(=O)N2Cc1ccc(OCCBr)cc1	–	–	–	–
0.042	> 500	–	–	–	–	–	> 500	0.0256	> 500	0.0126	–	O=C1C(=O)N(Cc2ccc(OCCBr)cc2)c2ccc(S(=O)(=O)N3CCC[C@H]3COc3ccccc3)cc21	–	–	–	–
0.0138	> 500	–	–	–	–	–	> 500	0.0017	> 500	0.0008	–	COC[C@@H]1CCCN1S(=O)(=O)c1ccc2c(c1)C(=O)C(=O)N2Cc1ccc(OCCOS(=O)(=O)c2ccc(C)cc2)cc1	–	–	–	–
0.0323	> 500	–	–	–	–	–	> 60	0.0478	> 500	0.0235	–	COC[C@@H]1CCCN1S(=O)(=O)c1ccc2c(c1)C(=O)C(=O)N2Cc1ccc(O)cc1	–	–	–	–
0.0018	> 500	Active	–	–	–	–	> 10	0.012	> 500	0.0059	–	COC[C@@H]1CCCN1S(=O)(=O)c1ccc2c(c1)C(=O)C(=O)N2Cc1ccc(I)cc1	–	–	–	–
0.0933	> 25	Active	Active	Active	Active	Active	> 25	0.0364	> 25	0.0179	–	COC[C@@H]1CCCN1S(=O)(=O)c1ccc2c(c1)C(=O)C(=O)N2Cc1ccc(OCCF)cc1	–	–	Active	Active
1.29	> 500	–	–	–	–	–	> 15	0.0849	> 500	0.0418	–	COC[C@@H]1CCCN1S(=O)(=O)c1ccc2c(c1)C(=O)C(=O)N2	–	–	–	–

SMILES	IC50 [1] [µM]	IC50 [2] [µM]	Activity [3]	Activity [4]	Activity [5]	Activity [6]	Activity [7]	IC50 [8] [µM]	IC50 [9] [µM]	IC50 [10] [µM]	Ki [13] [µM]	IC50 [14] [µM]	Activity [11]	Activity [12]	Activity [15]	Activity [16]
CC(C)(C)[Si](C)(C)Oc1ccc(CN2C(=O)C(=O)c3cc(S(=O)(=O)N4CCC[C@H]4COc4ccccc4)ccc32)cc1	0.366	> 500	–	–	–	–	–	> 500	0.02	> 500	0.0098	–	–	–	–	–
COC[C@@H]1CCCN1S(=O)(=O)c1ccc2c(c1)C(=O)C(=O)N2Cc1ccc(O[Si](C)(C)C(C)(C)C)cc1	0.0698	> 500	–	–	–	–	–	> 7	0.0038	> 500	0.0019	–	–	–	–	–

Reference: ChEMBL document CHEMBL1137328, “5-pyrrolidinylsulfonyl isatins as a potential tool for the molecular imaging of caspases in apoptosis” (J Med Chem, 2006)
